Measured values from paper PMC6424611 (Journal of molecular biology, 2019).
Where no end group is shown, it is not given here. The star is where a group is joined. Biotin = O=C1N[C@H]2[C@H](CS[C@H]2CCCCC(=O)*)N1; TTDS = NCCCOCCOCCOCCCNC(=O)CCC(=O)*

Tests used:
SYNJ2BP PDZ = molecular target: T1, SYNJ2BP PDZ (Homo sapiens, UniProt P57105); assay: holdup assay; type: binding; conditions: ~4 μM PDZ
T1 sequence (P57105 13-100 limits assumed): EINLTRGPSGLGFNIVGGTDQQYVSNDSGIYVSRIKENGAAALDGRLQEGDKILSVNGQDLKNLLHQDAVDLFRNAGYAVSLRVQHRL
Summary of the method: (§1)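 Automated holdup against N-terminally biotinylated (TTDS linker) RSK1 725–735 peptides, unphosphorylated and phosphorylated, in triplicate. PDZome v2 clones were codon-optimized and expressed in E. coli, with soluble lysate adjusted to ~4 μM. BI is the PDZ fraction depleted from the fluid phase.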

ARHGEF12 PDZ = molecular target: T2, ARHGEF12 PDZ (Homo sapiens, UniProt Q9NZN5); assay: holdup assay; type: binding; conditions: ~4 μM PDZ
T2 sequence (Q9NZN5 72-151 limits assumed): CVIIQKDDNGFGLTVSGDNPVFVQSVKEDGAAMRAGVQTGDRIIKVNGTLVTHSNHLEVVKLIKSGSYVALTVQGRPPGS
Summary of the method: as §1

LAP2 PDZ = assay: holdup assay; type: binding, human; conditions: ~4 μM PDZ
Summary of the method: as §1

NHERF2-2 PDZ = assay: holdup assay; type: binding, human; conditions: ~4 μM PDZ
Summary of the method: as §1

GORASP2 PDZ = assay: holdup assay; type: binding, human; conditions: ~4 μM PDZ
Summary of the method: as §1

HTRA1 PDZ = HTRA1 PDZ (Homo sapiens, UniProt Q92743); assay: holdup assay; type: binding; conditions: ~4 μM PDZ
Summary of the method: as §1

NHERF3-1 PDZ = molecular target: T3, NHERF3-1 PDZ (Homo sapiens, UniProt Q5T2W1); assay: holdup assay; type: binding; conditions: ~4 μM PDZ
T3 sequence (Q5T2W1 9-90 limits assumed): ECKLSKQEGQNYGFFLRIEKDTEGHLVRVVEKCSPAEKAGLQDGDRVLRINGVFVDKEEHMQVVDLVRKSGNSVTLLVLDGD
Summary of the method: as §1

[1] = system: human PDZ domains (PDZome); assay: holdup assay, PDZome-binding profile; conditions: PDZome profile
Summary of the method: (§2)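 Automated holdup in triplicate measured biotinylated (N-terminal TTDS linker) RSK1 725–735 peptides, unphosphorylated or phosphorylated, against E. coli-expressed PDZome v2 domains. Soluble lysate was adjusted to ~4 μM, giving 255 domains for the unphosphorylated and 252 for the phosphorylated peptide. Binding intensity (BI) is the fraction of PDZ depleted from the fluid phase. BI 0.2 was the high-confidence threshold.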

MAGI3-2 PDZ = assay: holdup assay; type: binding, human; conditions: fraction of PDZ depleted; ~4 μM PDZ; biotinylated RSK1_725–735; triplicates
Summary of the method: as §2

SHANK3 PDZ = assay: holdup assay; type: binding, human; conditions: ~4 μM PDZ
Summary of the method: as §1

MAGI2-2 PDZ = MAGI2-2 PDZ (Homo sapiens, UniProt Q86UL8); assay: holdup assay; type: binding; conditions: ~4 μM PDZ
Summary of the method: as §1

SNTA1 PDZ = molecular target: T4, SNTA1 PDZ (Homo sapiens, UniProt Q13424); assay: holdup assay; type: binding; conditions: fraction of PDZ depleted; ~4 μM PDZ; biotinylated RSK1_725–735; triplicates
T4 sequence (Q13424 87-170 limits assumed): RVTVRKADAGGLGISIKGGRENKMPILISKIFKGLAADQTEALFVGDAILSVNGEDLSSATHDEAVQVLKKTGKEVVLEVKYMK
Summary of the method: as §1

LIMK2 PDZ = assay: holdup assay; type: binding, human; conditions: ~4 μM PDZ
Summary of the method: as §1

MAST2 PDZ = molecular target: T5, MAST2 PDZ (Homo sapiens, UniProt Q6P0Q8); assay: holdup assay; type: binding; conditions: fraction of PDZ depleted; ~4 μM PDZ; biotinylated RSK1_725–735; triplicates
T5 sequence (Q6P0Q8 1104-1192 limits assumed): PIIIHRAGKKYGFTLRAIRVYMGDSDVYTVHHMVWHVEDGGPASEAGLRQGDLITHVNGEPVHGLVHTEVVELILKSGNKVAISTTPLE
Summary of the method: as §1

DLG4-2 PDZ = assay: holdup assay; type: binding, human; conditions: ~4 μM PDZ
GRID2IP-1 PDZ = assay: holdup assay; type: binding, human; conditions: ~4 μM PDZ
Summary of the method: as §1

MAGI1-2 PDZ = MAGI1-2 PDZ (Homo sapiens, UniProt Q96QZ7); assay: holdup assay; type: binding; conditions: ~4 μM PDZ
Summary of the method: as §1

MAST1 PDZ = molecular target: T6, MAST1 PDZ (Homo sapiens, UniProt Q9Y2H9); assay: holdup assay; type: binding; conditions: ~4 μM PDZ
T6 sequence (Q9Y2H9 967-1055 limits assumed): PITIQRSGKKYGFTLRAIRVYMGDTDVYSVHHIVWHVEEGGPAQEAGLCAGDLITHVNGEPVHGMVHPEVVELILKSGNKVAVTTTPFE
Summary of the method: as §1

PPP1R9A PDZ = assay: holdup assay; type: binding, human; conditions: ~4 μM PDZ
Summary of the method: as §1

ARHGEF11 PDZ = assay: holdup assay; type: binding, human; conditions: fraction of PDZ depleted; ~4 μM PDZ; biotinylated RSK1_725–735; triplicates
Summary of the method: as §1

SCRIB-3 PDZ = assay: holdup assay, updated analysis; type: binding, human; conditions: weak partner; automated computational protocol
Summary of the method: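 The same triplicate holdup datasets (biotinylated RSK1 725–735, unphosphorylated and phosphorylated, vs ~4 μM PDZome lysates) were re-analysed with an updated automated computational protocol. This gave alternative BI values, reported as supplemental values alongside the conventional analysis.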

PARD3B-1 PDZ = molecular target: T7, PARD3B-1 PDZ (Homo sapiens, UniProt Q8TEW8); assay: holdup assay; type: binding; conditions: fraction of PDZ depleted; ~4 μM PDZ; biotinylated RSK1_725–735; triplicates
T7 sequence (Q8TEW8 201-289 limits assumed): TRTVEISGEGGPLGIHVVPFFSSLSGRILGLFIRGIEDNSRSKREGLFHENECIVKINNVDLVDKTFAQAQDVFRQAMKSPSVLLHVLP
Summary of the method: as §2

PDZRN3-1 PDZ = molecular target: T8, PDZRN3-1 PDZ (Homo sapiens, UniProt Q9UPQ7); assay: holdup assay; type: binding; conditions: ~4 μM PDZ
T8 sequence (Q9UPQ7 249-339 limits assumed): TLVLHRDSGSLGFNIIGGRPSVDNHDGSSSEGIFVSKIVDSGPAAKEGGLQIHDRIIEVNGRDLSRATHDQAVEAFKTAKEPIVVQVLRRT
Summary of the method: as §1

LNX1 −3 PDZ = assay: holdup assay; type: binding, human; conditions: ~4 μM PDZ
Summary of the method: as §1

DFNB31-3 PDZ = assay: holdup assay; type: binding, human; conditions: ~4 μM PDZ
Summary of the method: as §1

[2] = fraction of PDZ depleted, biotinylated RSK1_725–735, triplicates
[3] = read-out: KD, estimated, from BI, estimated 17 μM peptide

Chain of MAGI2-2 PDZ (Q86UL8 426-510 limits assumed): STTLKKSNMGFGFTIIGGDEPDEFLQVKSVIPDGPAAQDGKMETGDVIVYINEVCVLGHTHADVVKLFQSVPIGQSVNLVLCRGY
Chain of HTRA1 PDZ (Q92743 365-467 limits assumed): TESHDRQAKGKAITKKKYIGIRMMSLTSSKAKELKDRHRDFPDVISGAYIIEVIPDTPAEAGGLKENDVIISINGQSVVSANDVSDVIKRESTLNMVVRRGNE
Chain of MAGI1-2 PDZ (Q96QZ7 472-554 limits assumed): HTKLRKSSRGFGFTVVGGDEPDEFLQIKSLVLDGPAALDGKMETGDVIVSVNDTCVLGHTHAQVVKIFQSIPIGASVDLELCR

## unphosphorylated RSK1 peptide: C-terminal RSK1 PBM peptide; RSK1_725–735 (holdup, SPR), RSK1_729–735 (direct FP), RSK1_683–735 (competitive FP) ({Biotin-TTDS}-RRVRKLPSTTL)
SYNJ2BP PDZ; [2]
  binding intensity (BI): 0.26 ± 0.07
SYNJ2BP PDZ; [3]
  Kd: 45.4 µM
ARHGEF12 PDZ; [2]
  binding intensity (BI): 0.77 ± 0.02
ARHGEF12 PDZ; [3]
  Kd: 4.2 µM
LAP2 PDZ; [2]
  binding intensity (BI): −0.02 ± 0.05
LAP2 PDZ; [3]
  Kd: > 100 µM
NHERF2-2 PDZ; [2]
  binding intensity (BI): 0.20 ± 0.04
NHERF2-2 PDZ; [3]
  Kd: 64.8 µM
GORASP2 PDZ; [2]
  binding intensity (BI): 0.41 ± 0.02
GORASP2 PDZ; [3]
  Kd: 22.1 µM
HTRA1 PDZ; [2]
  binding intensity (BI): 0.44 ± 0.03
HTRA1 PDZ; [3]
  Kd: 19.4 µM
NHERF3-1 PDZ; [2]
  binding intensity (BI): 0.41 ± 0.01
NHERF3-1 PDZ; [3]
  Kd: 22.1 µM
[1]
  average BI: 0.42
  maximal BI: 0.77
MAGI3-2 PDZ
  binding intensity (BI): 0.28 ± 0.03
SHANK3 PDZ; [2]
  binding intensity (BI): 0.27 ± 0.03
SHANK3 PDZ; [3]
  Kd: 43 µM
MAGI2-2 PDZ; [2]
  binding intensity (BI): 0.42 ± 0.01
MAGI2-2 PDZ; [3]
  Kd: 21.2 µM
SNTA1 PDZ
  binding intensity (BI): 0.31 ± 0.04
LIMK2 PDZ; [2]
  binding intensity (BI): 0.01 ± 0.06
LIMK2 PDZ; [3]
  Kd: > 100 µM
MAST2 PDZ
  binding intensity (BI): 0.74 ± 0.03
DLG4-2 PDZ; [2]
  binding intensity (BI): 0.11 ± 0.03
DLG4-2 PDZ; [3]
  Kd: > 100 µM
GRID2IP-1 PDZ; [2]
  binding intensity (BI): 0.06 ± 0.02
GRID2IP-1 PDZ; [3]
  Kd: > 100 µM
MAGI1-2 PDZ; [2]
  binding intensity (BI): 0.43 ± 0.02
MAGI1-2 PDZ; [3]
  Kd: 20.3 µM
MAST1 PDZ; [2]
  binding intensity (BI): 0.57 ± 0.01
MAST1 PDZ; [3]
  Kd: 11.1 µM
PPP1R9A PDZ; [2]
  binding intensity (BI): 0.00 ± 0.02
PPP1R9A PDZ; [3]
  Kd: > 100 µM
ARHGEF11 PDZ
  binding intensity (BI): 0.28 ± 0.06
SCRIB-3 PDZ
  interaction partner by updated analysis: new interaction partners
PARD3B-1 PDZ
  binding intensity (BI): 0.52 ± 0.05
PDZRN3-1 PDZ; [2]
  binding intensity (BI): 0.26 ± 0.01
PDZRN3-1 PDZ; [3]
  Kd: 45.4 µM
LNX1 −3 PDZ; [2]
  binding intensity (BI): 0.04 ± 0.02
LNX1 −3 PDZ; [3]
  Kd: > 100 µM
DFNB31-3 PDZ; [2]
  binding intensity (BI): 0.23 ± 0.04
DFNB31-3 PDZ; [3]
  Kd: 53.8 µM
